Active and inactive are the calls of the source. Unless noted, no stated cut-off is given here; in the data, active means inhibition above about 30%; inactive means the rest.

The source of these data is PubChem BioAssay.

The nature of assay [1]: reducers of endogenous Her2 protein level, primary screen, SKBR3 breast tumor cells, AlphaScreen, ATP viability (AID 461;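 active means Her2 level under about 52% in both replicate screens, with viability over 70% of control, limit read from the data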;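 on Her2 level: lower value means less Her2 protein in the cells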;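 on viability: percent of carrier control wells set as 100% viability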). The settings on record: 18-24 h, measured here: SKBR3 viability, ATP luminescence, at 10 µM. For orientation: Bead proximity is the source of the signal in Alpha formats.
Assay [2] concerns the target Receptor tyrosine-protein kinase erbB-2 (Homo sapiens) (UniProt P04626). The assay is described as above. Particulars: 18-24 h, at 10 µM, stronger effect = lower value.
Assay [3] in a line: SK-BR-3 cell growth inhibitors, pilot screen, 24 h, human (AID 572;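 active means viability at or below 10% of carrier control in both of two separate runs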;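 further: compound exposure lasted between 18 and 24 h rather than exactly 24 h; 100% = carrier-treated control wells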). Particulars: SK-BR-3 viability, CellTiter-Glo luminescence, at 10 µM, stronger effect = lower value.
The nature of assay [4]: HUVEC growth inhibition – cell-based, human, primary screen (AID 575;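 active means viability at or below 30% in both replicate assays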;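 further: 100% = median of untreated cell wells with 0.1% DMSO on each plate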). Particulars: HUVEC proliferation, CellTiter-Glo luminescence, 72 h; at 10 µM; stronger effect = lower value. The essentials:
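Timing: 72 h treatment at 37 °C; material: HUVEC primary cells; technique: CellTiter-Glo luminescence measuring cellular ATP; controls: vehicle and MePR control wells; measure: percent of median DMSO-control luminescence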

Assay [5] in a line: growth inhibitors of H69AR lung tumor, primary screen, human, duplicate replicates (AID 580;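 active means viability at or under a set limit in both replicates, limit being median viability minus 3 SD, cut at about 48% in these data, passing the limit was not always enough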;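 further: 100% = mean luminescence of untreated wells and 0% = no signal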). The settings on record: H69AR lung tumor cells viability, ATP luminescence, 72 h; at 10 µM; stronger effect = lower value.
Assay [6] is described as follows: reversal of MRP1-mediated doxorubicin resistance, pilot screen, H69AR cells, doxorubicin co-treatment (AID 601;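 active means viability loss from added drug above about 55%, and viability with drug at most 40%, in both replicates, limit read from the data, passing the limit was not always enough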). Particulars: CellTiter-Glo, 72 h, at 10 µM; for differential viability (reversal): stronger effect = higher value. (In general: In ATP-based viability assays light output follows the ATP content of the culture.)
The nature of assay [7]: 384-well plate pilot, post-Golgi transport modulator project, inhibition of yeast transport mutant growth (AID 636; in the data active means inhibition above about 31%). The settings on record: absorbance 615 nm, about 18 h, stronger effect = higher value.
A short description of assay [8]: growth suppression of yeast trafficking mutant, preliminary HTS, modulators of trafficking downstream of Golgi apparatus project, 1536-format plate, OD 615 nm (AID 637). Particulars: yeast transport mutant growth, absorbance 615 nm, 18 h; stronger effect = higher value.
Setting [9] is: H69AR cells + 2 uM doxorubicin, measured here: viability with 2 uM doxorubicin, stronger effect = lower value.
Setting [10] is: H69AR cells, compound alone cytotoxicity.

Sequence of Receptor tyrosine-protein kinase erbB-2 (Homo sapiens) (P04626 whole entry, looked up): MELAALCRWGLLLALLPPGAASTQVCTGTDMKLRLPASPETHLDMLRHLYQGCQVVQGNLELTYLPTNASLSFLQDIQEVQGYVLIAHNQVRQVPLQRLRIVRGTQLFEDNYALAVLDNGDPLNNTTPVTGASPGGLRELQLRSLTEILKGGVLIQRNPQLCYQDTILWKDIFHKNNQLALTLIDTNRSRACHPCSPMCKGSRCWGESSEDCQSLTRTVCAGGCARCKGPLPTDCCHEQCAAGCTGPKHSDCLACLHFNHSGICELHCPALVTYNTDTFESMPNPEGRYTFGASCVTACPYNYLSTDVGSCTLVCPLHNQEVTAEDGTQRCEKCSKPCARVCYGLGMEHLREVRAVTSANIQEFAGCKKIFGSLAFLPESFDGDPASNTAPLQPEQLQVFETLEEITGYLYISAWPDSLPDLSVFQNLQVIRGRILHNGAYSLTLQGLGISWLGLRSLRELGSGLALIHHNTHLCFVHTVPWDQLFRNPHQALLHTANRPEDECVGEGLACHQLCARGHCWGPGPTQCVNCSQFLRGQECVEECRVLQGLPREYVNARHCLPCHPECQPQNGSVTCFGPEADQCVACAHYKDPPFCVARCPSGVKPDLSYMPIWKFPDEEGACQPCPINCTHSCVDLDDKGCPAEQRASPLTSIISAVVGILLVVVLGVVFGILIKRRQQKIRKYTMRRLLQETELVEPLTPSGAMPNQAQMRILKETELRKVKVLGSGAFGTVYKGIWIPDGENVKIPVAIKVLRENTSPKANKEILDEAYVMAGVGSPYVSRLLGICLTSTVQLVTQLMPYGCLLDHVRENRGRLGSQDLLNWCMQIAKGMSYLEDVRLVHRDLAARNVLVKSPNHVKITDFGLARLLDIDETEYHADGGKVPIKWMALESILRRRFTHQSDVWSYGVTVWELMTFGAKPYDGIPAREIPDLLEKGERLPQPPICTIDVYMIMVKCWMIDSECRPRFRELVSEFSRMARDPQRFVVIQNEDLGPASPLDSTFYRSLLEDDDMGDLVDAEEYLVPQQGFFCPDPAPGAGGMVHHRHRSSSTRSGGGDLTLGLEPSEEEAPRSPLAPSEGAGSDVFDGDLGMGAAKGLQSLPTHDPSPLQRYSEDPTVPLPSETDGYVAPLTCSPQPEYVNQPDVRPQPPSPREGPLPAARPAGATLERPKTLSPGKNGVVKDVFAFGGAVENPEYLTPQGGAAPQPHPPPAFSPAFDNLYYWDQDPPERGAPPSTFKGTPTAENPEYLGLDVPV

As usually defined, the viability is a read-out of living cells in per cent, often relative to untreated cells. What is called inhibition is the drop in the measured response relative to a control, in per cent. For the compound `COC(C)(C)c1cc(C(C)(C)C)nc(N)n1`, the viability is 107% in assay [1]; 107% (inactive) in assay [3]; 86.2% (inactive) in assay [4]; 89.9% (inactive) in assay [5]; 91.2% in assay [6] (setting [9]); 89.9% in assay [6] (setting [10]). The Her2 level in assay [2] was 109% (inactive). Also, the differential viability (reversal) in assay [6] (H69AR cells + 2 uM doxorubicin) was -1.34% (inactive). Also, the inhibition in assay [7] was -2.08% (inactive); in assay [8], -4.75% (inactive).

With `CCOC(=O)C1CCCN(C(=O)c2ccc(CS(=O)(=O)Cc3ccccc3C)o2)C1` (stereo not given), the viability is 94.5% in assay [1]; 94.5% (inactive) in assay [3]; 84.4% (inactive) in assay [4]; 96.2% (inactive) in assay [5]; 86.3% in assay [6] (setting [9]); 96.2% in assay [6] (setting [10]). For the same compound, in assay [2], the Her2 level is 97.5% (inactive). Further, the differential viability (reversal) in assay [6] (H69AR cells + 2 uM doxorubicin) is 9.89% (inactive). Moreover, the figures for the inhibition in assay [7] and in assay [8] were -0.39% (inactive) and -8.23% (inactive), respectively.

As for `COCCNC(=O)c1ccc2c(c1)nc(C)n2-c1cccc(F)c1`, the viability in assay [1] was 129%; in assay [3], 129% (inactive); in assay [4], 92.7% (inactive); in assay [5], 90.5% (inactive); in assay [6] (setting [9]) it was 90.6%; in assay [6] (setting [10]), 90.5%. For the same compound, the Her2 level in assay [2] is 79.5% (inactive). For the same compound, the differential viability (reversal) in assay [6] (H69AR cells + 2 uM doxorubicin) is -0.17% (inactive). Moreover, the inhibition in assay [7] is -0.92% (inactive); in assay [8] it was 4.35% (inactive).

For the compound `COC(=O)C(NC(C)=O)(Nc1ccccn1)C(F)(F)F` (stereo not given), the viability in assay [1] is 98%; in assay [3], 98% (inactive); in assay [4], 105% (inactive); in assay [5] it was 89% (inactive); in assay [6] (setting [9]), 94.4%; in assay [6] (setting [10]), 89%. The Her2 level in assay [2] was 78% (inactive). Also, the differential viability (reversal) in assay [6] (H69AR cells + 2 uM doxorubicin) is -5.41% (inactive). Moreover, the inhibition is -1.97% (inactive) in assay [7] and -7.64% (inactive) in assay [8].

For the compound `CCCCn1c(SCC(=O)c2ccc3c(c2)OCCO3)nnc1-c1ccco1`, the viability in assay [1] is 94.5%; in assay [3], 94.5% (inactive); in assay [4] it was 81.8% (inactive); in assay [5], 95% (inactive); in assay [6] (setting [9]) it was 93.4%; in assay [6] (setting [10]), 95%. Further, the Her2 level in assay [2] was 104% (inactive). For the same compound, in assay [6] (H69AR cells + 2 uM doxorubicin), the differential viability (reversal) was 1.53% (inactive). In addition, the inhibition in assay [7] is 1.73% (inactive); in assay [8], 16.1% (inactive).

Take `Cc1cc(C)c(-c2cc(C(=O)Nc3c(C)n(C)n(-c4ccccc4)c3=O)[nH]n2)c(O)c1`: the viability in assay [1] was 99.5%; in assay [3], 99.5% (inactive); in assay [4] it was 97.5% (inactive); in assay [5], 105% (inactive); in assay [6] (setting [9]), 100%; in assay [6] (setting [10]), 105%. The Her2 level in assay [2] is 98% (inactive). For the same compound, in assay [6] (H69AR cells + 2 uM doxorubicin), the differential viability (reversal) was 4.32% (inactive). Further, the inhibition in assay [7] is -1.97% (inactive); in assay [8], -5.09% (inactive).

For the compound `CC(C)(C)NC(=O)COC(=O)c1ccc(O)cc1`, the viability in assay [1] is 100%; in assay [3] it was 100% (inactive); in assay [4], 103% (inactive); in assay [5], 98.9% (inactive); in assay [6] (setting [9]), 103%; in assay [6] (setting [10]), 98.9%. The Her2 level in assay [2] was 104% (inactive). Besides, in assay [6] (H69AR cells + 2 uM doxorubicin), the differential viability (reversal) is -3.93% (inactive). Further, the inhibition was -2.99% (inactive) in assay [7] and -1.27% (inactive) in assay [8].

As to `COc1ccccc1Cn1nnc2c(=O)[nH]c(C3CCN(C(=O)c4ccccc4Cl)CC3)nc21`, the viability in assay [1] is 93%; in assay [3] it was 93% (inactive); in assay [4], 102% (inactive); in assay [5], 82.2% (inactive); in assay [6] (setting [9]), 28.1%; in assay [6] (setting [10]) it was 82.2%. The Her2 level in assay [2] was 95.5% (inactive). In assay [6] (H69AR cells + 2 uM doxorubicin), the differential viability (reversal) was 54.1% (inactive). Moreover, the inhibition in assay [7] was -3.64% (inactive); in assay [8], 0.48% (inactive).

Consider `Cc1ccc2c(c1)-c1cc(C)nn1C(c1ccc3c(c1)OCO3)N2` (stereo not given), for which the viability in assay [1] is 100%; in assay [3], 100% (inactive); in assay [4] it was 54% (inactive); in assay [5], 87.2% (inactive); in assay [6] (setting [9]) it was 98.4%; in assay [6] (setting [10]) it was 87.2%. In addition, the Her2 level in assay [2] was 100% (inactive). The differential viability (reversal) in assay [6] (H69AR cells + 2 uM doxorubicin) was -11.2% (inactive). Also, the inhibition in assay [7] is -2.76% (inactive); in assay [8], -3.55% (inactive).

Turning to `Cc1cccc(NS(=O)(=O)c2cc(C(=O)OCC(=O)Nc3cc(C)on3)ccc2C)c1`, the viability was 93% in assay [1]; 93% (inactive) in assay [3]; 77.7% (inactive) in assay [4]; 112% (inactive) in assay [5]; 102% in assay [6] (setting [9]); 112% in assay [6] (setting [10]). Moreover, the Her2 level in assay [2] is 86% (inactive). Besides, the differential viability (reversal) in assay [6] (H69AR cells + 2 uM doxorubicin) is 10.1% (inactive). In addition, the inhibition in assay [7] is -2.8% (inactive); in assay [8] it was -2.26% (inactive).

For `COCCn1nnnc1C(C(C)C)N1CCN(C(=O)c2ccco2)CC1` (stereo not given), the viability is 92.5% in assay [1]; 92.5% (inactive) in assay [3]; 99.2% (inactive) in assay [4]; 96.7% (inactive) in assay [5]; 98.2% in assay [6] (setting [9]); 96.7% in assay [6] (setting [10]). For the same compound, the Her2 level in assay [2] was 112% (inactive). In assay [6] (H69AR cells + 2 uM doxorubicin), the differential viability (reversal) is -1.47% (inactive). In addition, the results for the inhibition in assay [7] and in assay [8] were 3.77% (inactive) and 15.6% (inactive), respectively.

`COC(=O)C1CCN(C(=O)c2sc3nc(-c4ccc(F)cc4)cn3c2C)CC1`: the viability is 76.5% in assay [1]; 76.5% (inactive) in assay [3]; 99.8% (inactive) in assay [4]; 100% (inactive) in assay [5]; 77.9% in assay [6] (setting [9]); 100% in assay [6] (setting [10]). The Her2 level in assay [2] was 92% (inactive). In assay [6] (H69AR cells + 2 uM doxorubicin), the differential viability (reversal) is 22.1% (inactive). In addition, the inhibition is -1.07% (inactive) in assay [7] and 0.81% (inactive) in assay [8].

For the compound `Cc1ccc(S(=O)(=O)N(CCO)c2cc3c(s2)CCCC3)cc1`, the viability in assay [1] is 114%; in assay [3], 114% (inactive); in assay [4], 68.6% (inactive); in assay [5], 81.9% (inactive); in assay [6] (setting [9]) it was 85.6%; in assay [6] (setting [10]) it was 81.9%. For the same compound, the Her2 level in assay [2] is 94.5% (inactive). The differential viability (reversal) in assay [6] (H69AR cells + 2 uM doxorubicin) was -3.64% (inactive). For the same compound, the inhibition in assay [7] is -5.32% (inactive); in assay [8], -7.5% (inactive).

On to `Cc1ccc(F)cc1NC(=O)Cc1nn(C)c(=O)c2ccccc12`, for which the viability is 96.5% in assay [1]; 96.5% (inactive) in assay [3]; 74.1% (inactive) in assay [4]; 93.4% (inactive) in assay [5]; 77.6% in assay [6] (setting [9]); 93.4% in assay [6] (setting [10]). Besides, the Her2 level in assay [2] was 74.5% (inactive). In addition, the differential viability (reversal) in assay [6] (H69AR cells + 2 uM doxorubicin) is 15.8% (inactive). Besides, the inhibition in assay [7] was -0.66% (inactive); in assay [8], -0.16% (inactive).

For `CCOC(=O)C1=C(C)OC(N)=C(C#N)C1c1ccoc1` (stereo not given), the viability is 111% in assay [1]; 111% (inactive) in assay [3]; 88.1% (inactive) in assay [4]; 95.3% (inactive) in assay [5]; 84% in assay [6] (setting [9]); 95.3% in assay [6] (setting [10]). Also, the Her2 level in assay [2] is 107% (inactive). The differential viability (reversal) in assay [6] (H69AR cells + 2 uM doxorubicin) is 11.2% (inactive). In addition, the inhibition was 1.04% (inactive) in assay [7] and -4.17% (inactive) in assay [8].
